Apaf-1 inh: inhibitors of human Apaf-1 apoptosome | O14727 | hit rate 0.71% among 330,000 | reconstituted apoptosome caspase-3 activity, DEVD-Rh110 fluorescence | AID 489030 | inhibition, % at 20 µM; active means inhibition of at least 40% at 20 µM;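 further: plate controls were DMSO wells for no effect and DEVD-CHO caspase inhibitor wells for full effect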
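Medium: Hepes buffer, pH 7.5 / System: biochemical Apaf-1 apoptosome reconstitution / Measured by: Rh110 fluorescence, excitation 480 nm, emission 540 nm / Times: compound with Apaf-1, dATP, procaspase-3 30 min, then 50 min reaction, room temperature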
procasp3 activ: procaspase-3 (human) activation | P42574 | recombinant procaspase-3 D3A, Ac-DEVD-pNA absorbance 405 nm | activation, % at 8.5 µM | hit rate 0.11% among 330,000 | AID 463141;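 active means activation above the mean of all tested compounds plus 3 SD, cut at about 21% in these data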;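 further: 0% = DMSO alone and 100% = DMSO wells spiked with extra 5 µM PC-3 D3A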
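Test system: Procaspase-3 D3A mutant, all three cleavage aspartates alanine | Dosing: Single dose, 8.5 µM nominal compound, 0.8% DMSO | Schedule: 1 h preincubation, 2 h reaction | Technique: 405 nm absorbance of p-nitroaniline, reads at 0 and 120 min | Repeats: One well per compound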
EBNA-1 inhibitor: blocks EBNA-1 binding to DNA; EBNA-1 DNA binding, fluorescence polarization; inhibition, % at 14.8 µM; hit rate 0.34% among 300,000; in the data active means inhibition above about 28%
GSTO1 counter: GSTO1 inhibition, counter-screen for RBBP9 inhibitors. P78417. recombinant GSTO1, activity-based probe fluorescence polarization. inhibition, % at 5.96 µM. hit rate 1.1% among 300,000. AID 1974;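 active means inhibition above the campaign mean inhibition plus 3 SD, cut at about 35% in these data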;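 further: 0% = GSTO1-1 with DMSO and 100% = wells lacking GSTO1-1 enzyme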
ZTA DNA inh: counter-screen for EBNA-1 inhibitors: inhibitors of Epstein-Barr virus ZTA | hit rate 0.15% among 320,000 | AID 2234 | P03206 | ZTA-DNA binding, fluorescence polarization | inhibition, % at 11 µM; in the data active means inhibition above about 33%
procasp7 counter: counter-screen: procaspase-7 (human) activation. P55210. recombinant procaspase-7, Ac-DEVD-pNA absorbance 405 nm; D23A/D198A/D206A triple mutant, cannot self-cleave; scale: DMSO 0, 5 µM enzyme 100. activation, % at 8.5 µM. hit rate 0.093% among 330,000. AID 463210;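 active means percent activation above the screen-wide mean plus 3 SD, cut at about 25% in these data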
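Material: Procaspase-7 triple mutant (PC-7 D3A) | Quantity: 2 µM procaspase-7 mutant as dispensed | Reagent: DEVD-pNA substrate | Times: 1 h preincubation, 2 h reaction | Technique: 405 nm absorbance of p-nitroaniline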
EBNA-1 confirm: EBNA-1 (EBV) inhibition, confirmation | shares compounds with EBNA-1 inhibitor | Recombinant EBNA-1 DBD, Cy5-DNA fluorescence polarization | inhibition, % at 14.8 µM | hit rate 35% among 830 | AID 2292;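 active means mean inhibition across replicates above a set limit taken from the earlier primary screen, cut at about 28% in these data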;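 further: plate controls were EBNA-1 protein with DMSO for no effect and wells lacking EBNA-1 for full effect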
ZTA DNA inh trip: blocks Epstein-Barr virus ZTA in triplicate, EBNA-1 counter-screen; shares compounds with EBNA-1 inhibitor; inhibition, % at 11.1 µM; Zta-ZRE DNA binding, Cy5 fluorescence polarization; AID 2328; 830 tested, under 10 active;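 active means mean inhibition over triplicates above a set limit taken from the primary EBNA-1 screen, cut at about 37% in these data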;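 further: purified full length Zta protein with Cy5 labeled ZRE DNA probe; 0% = Zta with DMSO and 100% = wells lacking Zta protein; inhibitors lower polarization by freeing the labeled DNA probe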
* hit, by the source's call; · = no result shown. Rows were chosen to be rich in hits. Some 1.8% of all compounds tested hit in one or more screens of this group.

SMILES	Apaf-1 inh	procasp3 activ	EBNA-1 inhibitor	GSTO1 counter	ZTA DNA inh	procasp7 counter	EBNA-1 confirm	ZTA DNA inh trip
Cc1ccc(OCc2nnc(NC(=O)c3ccco3)s2)c(C)c1	-23.1	-0.9	45.6*	-2.1	3.5	0.8	-2.3	-1.5
COc1ccc(OC)c(NS(=O)(=O)c2ccc(-c3coc(C)n3)cc2)c1	-7.9	8.6	1.5	13.3	10.9	4.7	·	·
CCCCN(CC)CCNC(=O)CN1C(=O)COc2ccc(S(=O)(=O)N3CCCC3)cc21	6.1	-6.3	77.2*	-0.4	2.3	1.2	-1.6	-2.4
CCCc1cc(C(=O)Nc2ccc(C(C)=O)cc2)no1	-0.4	0.7	0.1	6.7	-12.9	-3.4	·	·
CN(C)C(=O)CN1CCN(c2nc3nonc3nc2N2CCCCC2)CC1	-1.4	4.7	6.5	-0.7	-9.2	7.8	·	·
N#Cc1ccsc1NC(=O)COC(=O)c1cc2ccccc2cc1O	-4.8	-0.7	48.4*	5.6	7.8	4.0	13.7	4.8
CC(C(=O)O)n1nc(-c2ccccc2)c2ccccc21 (configuration not stated)	-0.6	1.3	-1.6	3.9	-3.9	8.1	·	·
O=C(CSc1nc2ncc(Cl)cc2[nH]1)c1c[nH]c2ccccc12	-12.2	5.2	31.0*	-18.8	-13.6	-3.4	17.9	7.5
COc1ccc(S(=O)(=O)Nc2cccc3c2O[C@H](CN(C)C(=O)Nc2c(C)noc2C)[C@@H](C)CN([C@H](C)CO)C3=O)cc1	-2.6	-4.0	·	·	·	3.4	·	·
Cc1c(NS(=O)(=O)c2ccc3c(c2)CCN3C(=O)C2CC2)c(=O)n(-c2ccccc2)n1C	-3.7	-1.5	42.8*	1.1	4.2	10.9	-3.6	0.3
S=C1NC[C@H](c2ccccc2)N1CCCCC1CCCCC1	29.8	-0.6	3.3	-1.4	1.7	3.1	·	·
COc1ccc2nc(NC(=O)CC3Oc4ccccc4NC3=O)sc2c1 (configuration not stated)	-10.3	-3.5	55.7*	-2.4	8.8	6.4	19.9	10.7
CN(C)c1cc[n+](/C(C(=S)Nc2ccc(SC(F)F)cc2)=C(/[O-])c2ccccc2)cc1	-12.7	-4.6	57.6*	0.4	0.4	-26.1	43.4*	-9.7
O=C(CSc1nnc(NC2CC2)s1)c1ccc[nH]1	2.9	3.7	·	·	·	4.7	·	·
Cc1cccc([C@@H]2[C@@H]3C(=O)N(Cc4ccccc4)C(=O)[C@@H]3[C@]3(Cc4ccc(Cl)cc4)C(=O)N(c4ccccc4)C(=O)N23)c1	9.0	2.2	15.8	0.1	-5.2	-8.9	·	·
Cc1ccccc1OCC(=O)Nc1ccc2c(c1)Cc1ccccc1-2	-14.1	-7.9	29.3*	-6.0	11.1	5.6	4.0	1.5
CCOc1ccc(S(=O)(=O)N2CCN(C(=O)C3CC3C)CC2)cc1 (configuration not stated)	-6.4	10.3	·	·	·	0.8	·	·
C#CCOCCOCCOCCNc1nc(N2CCN(C(=O)CCCCCCCCCCNC(=O)[C@@H](CCSC)n3cc(CCO)nn3)CC2)nc(N2CCN(C(=O)CCCCCCCCCCNC(=O)[C@@H]([C@H](C)O)n3cc(C)nn3)CC2)n1	33.5	1.6	4.4	-22.1	6.1	-8.1	·	·
CCOc1ccc(OCCCC(=O)N(C)CC(=O)Nc2ccccc2Br)cc1	10.9	4.8	·	·	·	7.4	·	·
COc1cccc(OCC(O)CNC2CCCC2)c1 (configuration not stated)	8.6	1.2	3.2	3.1	-9.5	8.1	·	·
CC1=CC(=O)C(C(C)C)=C/C1=C(\c1cc(C(C)C)c(OP(=O)(O)O)cc1C)c1ccccc1C(=O)O	8.0	2.9	5.0	9.3	1.9	5.5	·	·

From PubChem
